Each structure is given as a SMILES string. Activity calls are given as the source filed them. The calls are words filed in the database; no cut-off is given here.

For the first assay, the system named is MCF7. The experiment in a line: Cell cycle arrest in human MCF7 cells assessed as accumulation at S phase at 10 uM after 24 hrs using propidium iodide staining based flow cytometric analysis (reference value: 12.92 +/- 1 %). The class given is functional. (Flow cytometry measures light scatter and fluorescence of single cells or particles in a stream.)
Turning to `COc1cc2c(cc1OCc1ccccc1)N=C[C@@H]1C[C@H](n3cc(COc4ccc(/C=C/C(=O)c5ccccc5O)cc4OC)nn3)CN1C2=O`, the Activity is given as 6.65%.
As to `COc1cc(/C=C/C(=O)c2cc(Cl)ccc2O)ccc1OCCCCn1cc(COc2cc3c(cc2OC)C(=O)N2CCC[C@H]2C=N3)nn1`, the Activity was 7.74%.
Regarding `COc1cc(/C=C/C(=O)c2ccccc2O)ccc1OCCCCCn1cc(COc2cc3c(cc2OC)C(=O)N2CCC[C@H]2C=N3)nn1`, the Activity was determined as 9.89%.

A further assay concerns A549. The experiment in a line: Anticancer activity against human A549 cells by SRB method. The class given is functional. Summed up: (§1)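 Growth inhibition over a panel of human cancer lines (lung, ovarian, oral, colon, prostate, cervix, breast). Value is the 50% growth-inhibition concentration, reported as the mean ± standard error of the mean of three determinations.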
(In general: The SRB assay estimates cell density from bound dye.)
Take `COc1cc(/C=C/C(=O)c2cc(Cl)ccc2O)ccc1OCCCCn1cc(COc2cc3c(cc2OC)C(=O)N2CCC[C@H]2C=N3)nn1`: growth was halved (GI50) at 190 nM.
Molecule `COc1cc(/C=C/C(=O)c2ccccc2O)ccc1OCCCCCn1cc(COc2cc3c(cc2OC)C(=O)N2CCC[C@H]2C=N3)nn1` showed a GI50 of 170 nM.

A further assay deals with MCF7. The experiment in a line: Cytotoxicity against human MCF7 cells assessed as reduction in cell viability at 2 uM after 24 hrs by MTT assay. The class given is functional, cell-based. In general terms: Tetrazolium dyes change colour on reduction, which living cells bring about.
In the case of `COc1cc2c(cc1OCc1ccccc1)N=C[C@@H]1C[C@H](n3cc(COc4ccc(/C=C/C(=O)c5ccccc5O)cc4OC)nn3)CN1C2=O`, the result was inactive.
Take `COc1cc(/C=C/C(=O)c2cc(Cl)ccc2O)ccc1OCCCCn1cc(COc2cc3c(cc2OC)C(=O)N2CCC[C@H]2C=N3)nn1`: the outcome was inactive.
For the molecule `COc1cc(/C=C/C(=O)c2ccccc2O)ccc1OCCCCCn1cc(COc2cc3c(cc2OC)C(=O)N2CCC[C@H]2C=N3)nn1`, the outcome was inactive.

The next assay concerns HOP-62. The assay is described as follows: Anticancer activity against human HOP62 cells by SRB method. The class given is functional. Summed up: as §1
In the case of `COc1cc(/C=C/C(=O)c2cc(Cl)ccc2O)ccc1OCCCCn1cc(COc2cc3c(cc2OC)C(=O)N2CCC[C@H]2C=N3)nn1`, the GI50 stood at 2500 nM. In other words, the single-digit micromolar range.
On the same count and under the same terms, to `COc1cc(/C=C/C(=O)c2ccccc2O)ccc1OCCCCCn1cc(COc2cc3c(cc2OC)C(=O)N2CCC[C@H]2C=N3)nn1` belongs 2560 nM.

The test system of the next assay is PC-3. The assay is described as follows: Anticancer activity against human PC3 cells by SRB method. The class given is functional. Summed up: as §1
In the case of `COc1cc(/C=C/C(=O)c2cc(Cl)ccc2O)ccc1OCCCCn1cc(COc2cc3c(cc2OC)C(=O)N2CCC[C@H]2C=N3)nn1`, the GI50 worked out at 160 nM. In other words, the sub-micromolar range.
With `COc1cc(/C=C/C(=O)c2ccccc2O)ccc1OCCCCCn1cc(COc2cc3c(cc2OC)C(=O)N2CCC[C@H]2C=N3)nn1`, halving of growth (GI50) required 2040 nM.

The test system of another assay is MCF7. The assay is described as follows: Cell cycle arrest in human MCF7 cells assessed as accumulation at G2/M phase at 10 uM after 24 hrs using propidium iodide staining based flow cytometric analysis (reference value: 38.15 +/- 1.068 %). The assay is classed as functional.
For the molecule `COc1cc2c(cc1OCc1ccccc1)N=C[C@@H]1C[C@H](n3cc(COc4ccc(/C=C/C(=O)c5ccccc5O)cc4OC)nn3)CN1C2=O`, the Activity was found to be 32.06%.
On to `COc1cc(/C=C/C(=O)c2cc(Cl)ccc2O)ccc1OCCCCn1cc(COc2cc3c(cc2OC)C(=O)N2CCC[C@H]2C=N3)nn1`, for which the Activity came out at 31.07%.
Take `COc1cc(/C=C/C(=O)c2ccccc2O)ccc1OCCCCCn1cc(COc2cc3c(cc2OC)C(=O)N2CCC[C@H]2C=N3)nn1`: the Activity is recorded as 35.88%.

Another assay deals with COLO 205. The experiment in a line: Anticancer activity against human COLO205 cells by SRB method. The assay is classed as functional. Summed up:
as §1
`COc1cc(/C=C/C(=O)c2cc(Cl)ccc2O)ccc1OCCCCn1cc(COc2cc3c(cc2OC)C(=O)N2CCC[C@H]2C=N3)nn1` came in with a GI50 of less than 100 nM.
Consider `COc1cc(/C=C/C(=O)c2ccccc2O)ccc1OCCCCCn1cc(COc2cc3c(cc2OC)C(=O)N2CCC[C@H]2C=N3)nn1`, for which the GI50 was 140 nM.

The test system of a further assay is MCF7. The assay is described as follows: Cell cycle arrest in human MCF7 cells assessed as accumulation at G0/G1 phase at 4 uM after 24 hrs using propidium iodide staining based flow cytometric analysis. The class given is functional. Summed up:
(§2)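 MCF-7 cells were seeded at 5 × 10^5 per 60 mm dish and grown for 24 h, then exposed to 4 µM compound for 24 h. Cells were trypsinized, fixed in ice-cold 70% ethanol at 4 °C for 30 min and treated with 1 mg/ml RNase at 37 °C for 30 min. They were stained with propidium iodide/citrate/Triton X-100, and DNA content was read on 20,000 events by flow cytometry. Three independent repeats.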
Take `COc1cc2c(cc1OCc1ccccc1)N=C[C@@H]1C[C@H](n3cc(COc4ccc(/C=C/C(=O)c5ccccc5O)cc4OC)nn3)CN1C2=O`: the Activity is recorded as 59.79%.
With `COc1cc(/C=C/C(=O)c2cc(Cl)ccc2O)ccc1OCCCCn1cc(COc2cc3c(cc2OC)C(=O)N2CCC[C@H]2C=N3)nn1`, the Activity is 61.38%.
On to `COc1cc(/C=C/C(=O)c2ccccc2O)ccc1OCCCCCn1cc(COc2cc3c(cc2OC)C(=O)N2CCC[C@H]2C=N3)nn1`, for which the Activity was determined as 56.23%.

In a further assay the test system is MCF7. The experiment in a line: Anticancer activity against human MCF7 cells by SRB method. The class given is functional. Summed up: as §1
In turn, `COc1cc(/C=C/C(=O)c2cc(Cl)ccc2O)ccc1OCCCCn1cc(COc2cc3c(cc2OC)C(=O)N2CCC[C@H]2C=N3)nn1` displayed a GI50 of 160 nM. This counts as sub-micromolar.
As for `COc1cc(/C=C/C(=O)c2ccccc2O)ccc1OCCCCCn1cc(COc2cc3c(cc2OC)C(=O)N2CCC[C@H]2C=N3)nn1`, the GI50 was found to be 2100 nM. Compared with the last molecule, the GI50 is about 13-fold higher.

The subject of another assay is MCF7. The experiment in a line: Cell cycle arrest in human MCF7 cells assessed as accumulation at G0 phase at 10 uM after 24 hrs using propidium iodide staining based flow cytometric analysis (reference value: 1.27 +/- 0.08 %). The class given is functional.
For the molecule `COc1cc2c(cc1OCc1ccccc1)N=C[C@@H]1C[C@H](n3cc(COc4ccc(/C=C/C(=O)c5ccccc5O)cc4OC)nn3)CN1C2=O`, the Activity came to 5.21%.
On the same count and under the same terms, to `COc1cc(/C=C/C(=O)c2cc(Cl)ccc2O)ccc1OCCCCn1cc(COc2cc3c(cc2OC)C(=O)N2CCC[C@H]2C=N3)nn1` belongs 10.51%; to `COc1cc(/C=C/C(=O)c2ccccc2O)ccc1OCCCCCn1cc(COc2cc3c(cc2OC)C(=O)N2CCC[C@H]2C=N3)nn1`, 7.81%.

System in a further assay: not listed separately
The assay is described as follows: Anticancer activity against human Gurav cells by SRB method. The class given is functional. Summed up: as §1
On to `COc1cc(/C=C/C(=O)c2cc(Cl)ccc2O)ccc1OCCCCn1cc(COc2cc3c(cc2OC)C(=O)N2CCC[C@H]2C=N3)nn1`, for which halving of growth (GI50) required 1660 nM.
Consider `COc1cc(/C=C/C(=O)c2ccccc2O)ccc1OCCCCCn1cc(COc2cc3c(cc2OC)C(=O)N2CCC[C@H]2C=N3)nn1`, for which halving of growth (GI50) required 160 nM. Against the preceding molecule, the GI50 is about 10-fold lower.

For another assay, the system named is SiHa. The experiment in a line: Anticancer activity against human SiHa cells by SRB method. The assay is classed as functional. Summed up:
as §1
`COc1cc(/C=C/C(=O)c2ccccc2O)ccc1OCCCCCn1cc(COc2cc3c(cc2OC)C(=O)N2CCC[C@H]2C=N3)nn1`: halving of growth (GI50) required 2710 nM.

System in another assay: not listed separately
The experiment in a line: Anticancer activity against human DWD cells by SRB method. The assay is classed as functional. An outline of the steps:
as §1
`COc1cc(/C=C/C(=O)c2cc(Cl)ccc2O)ccc1OCCCCn1cc(COc2cc3c(cc2OC)C(=O)N2CCC[C@H]2C=N3)nn1` registered a GI50 of less than 170 nM.
Regarding `COc1cc(/C=C/C(=O)c2ccccc2O)ccc1OCCCCCn1cc(COc2cc3c(cc2OC)C(=O)N2CCC[C@H]2C=N3)nn1`, halving of growth (GI50) required 2300 nM.

The test system of the next assay is MCF7. The experiment in a line: Induction of cell cycle arrest at G1 phase in human MCF7 cells at 4 uM after 24 hrs using propidium iodide staining based flow cytometric analysis. The class given is functional. An outline of the steps: as §2
Turning to `COc1cc2c(cc1OCc1ccccc1)N=C[C@@H]1C[C@H](n3cc(COc4ccc(/C=C/C(=O)c5ccccc5O)cc4OC)nn3)CN1C2=O`, the outcome was Active.
Turning to `COc1cc(/C=C/C(=O)c2cc(Cl)ccc2O)ccc1OCCCCn1cc(COc2cc3c(cc2OC)C(=O)N2CCC[C@H]2C=N3)nn1`, the result was Active.
Regarding `COc1cc(/C=C/C(=O)c2ccccc2O)ccc1OCCCCCn1cc(COc2cc3c(cc2OC)C(=O)N2CCC[C@H]2C=N3)nn1`, the result was Active.

A further assay concerns A2780. The experiment in a line: Anticancer activity against human A2780 cells by SRB method. The assay is classed as functional. An outline of the steps:
as §1
As for `COc1cc(/C=C/C(=O)c2cc(Cl)ccc2O)ccc1OCCCCn1cc(COc2cc3c(cc2OC)C(=O)N2CCC[C@H]2C=N3)nn1`, growth was halved (GI50) at 130 nM. In other words, the sub-micromolar range.
Regarding `COc1cc(/C=C/C(=O)c2ccccc2O)ccc1OCCCCCn1cc(COc2cc3c(cc2OC)C(=O)N2CCC[C@H]2C=N3)nn1`, the GI50 was 140 nM.

In the next assay the test system is ZR-75-1. The assay is described as follows: Anticancer activity against human ZR-75-1 cells by SRB method. The assay is classed as functional. An outline of the steps:
as §1
With `COc1cc(/C=C/C(=O)c2cc(Cl)ccc2O)ccc1OCCCCn1cc(COc2cc3c(cc2OC)C(=O)N2CCC[C@H]2C=N3)nn1`, halving of growth (GI50) required 190 nM.
`COc1cc(/C=C/C(=O)c2ccccc2O)ccc1OCCCCCn1cc(COc2cc3c(cc2OC)C(=O)N2CCC[C@H]2C=N3)nn1` displayed a GI50 of 170 nM.

The next assay has as its system KB. The experiment in a line: Anticancer activity against human KB cells by SRB method. The assay is classed as functional. Summed up:
as §1
Consider `COc1cc(/C=C/C(=O)c2cc(Cl)ccc2O)ccc1OCCCCn1cc(COc2cc3c(cc2OC)C(=O)N2CCC[C@H]2C=N3)nn1`, for which halving of growth (GI50) required 2660 nM. In other words, the single-digit micromolar range.
For `COc1cc(/C=C/C(=O)c2ccccc2O)ccc1OCCCCCn1cc(COc2cc3c(cc2OC)C(=O)N2CCC[C@H]2C=N3)nn1`, the GI50 stood at 180 nM.

Another assay concerns MCF7. The experiment in a line: Cell cycle arrest in human MCF7 cells assessed as accumulation at G1 phase at 10 uM after 24 hrs using propidium iodide staining based flow cytometric analysis (reference value: 47.64 +/- 1.49 %). The class given is functional.
Regarding `COc1cc2c(cc1OCc1ccccc1)N=C[C@@H]1C[C@H](n3cc(COc4ccc(/C=C/C(=O)c5ccccc5O)cc4OC)nn3)CN1C2=O`, the Activity is recorded as 54.61%.
On the same count and under the same terms, to `COc1cc(/C=C/C(=O)c2cc(Cl)ccc2O)ccc1OCCCCn1cc(COc2cc3c(cc2OC)C(=O)N2CCC[C@H]2C=N3)nn1` belongs 50.63%.
With `COc1cc(/C=C/C(=O)c2ccccc2O)ccc1OCCCCCn1cc(COc2cc3c(cc2OC)C(=O)N2CCC[C@H]2C=N3)nn1`, the Activity was 46.39%.

Broadly, the GI50 is the concentration giving 50% growth inhibition. Lower therefore signals greater sensitivity of the cells.

These data come from ChEMBL document CHEMBL1821554, “Synthesis and anticancer activity of chalcone-pyrrolobenzodiazepine conjugates linked via 1,2,3-triazole ring side-armed with alkane spacers” (2011).
